Measured values taken from ChEMBL document CHEMBL3351600, “Sulfur, selenium and tellurium pseudopeptides: synthesis and biological evaluation” (Bioorg Med Chem, 2014).
Activity calls are given as the source filed them. No cut-off for these calls is given here.

Columns and labels:
Klebsiella pneumoniae = assay: Antimicrobial activity against Klebsiella pneumoniae assessed as inhibition at 20 ug/6 mm disk after 1 to 2 days by agar diffusion assay; assay type: functional
Method in brief: (§1)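 Standard agar diffusion: 6-mm paper disks loaded with 20 µg of compound were placed on inoculated plates. Inhibition-zone diameter (mm) was read after 1 and 2 days of growth.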

Pseudomonas aeruginosa = assay: Antimicrobial activity against Pseudomonas aeruginosa assessed as inhibition at 20 ug/6 mm disk after 1 to 2 days by agar diffusion assay; assay type: functional; method in brief: as §1
A-431 [1] = assay: Cytotoxicity against human A431 cells assessed as cell viability after 24 hrs incubation by MTT assay; assay type: functional, cell-based; conditions: A-431, 24 h
Method in brief: (§2)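 Cell lines came from DSMZ; primary human fibroblasts served as non-cancer controls. Cells were grown in medium with 10% FCS, seeded at 50,000 cells/ml, and grown 2 days at 37 °C, 10% CO2. Serial dilutions were then added for 24 h. MTT (final 0.5 mg/ml) was added for 2 h. Formazan was pelleted, PBS-washed, dissolved in isopropanol/0.4% HCl and read at 590 nm. Two parallel experiments were run. IC50 was taken as the concentration giving 50% of untreated-control absorbance.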

Candida albicans = assay: Antimicrobial activity against Candida albicans assessed as inhibition at 20 ug/6 mm disk after 1 to 2 days by agar diffusion assay; assay type: functional; method in brief: as §1
Mycolicibacterium phlei = assay: Antimicrobial activity against Mycobacterium phlei assessed as inhibition at 20 ug/6 mm disk after 1 to 2 days by agar diffusion assay; assay type: functional; method in brief: as §1
Staphylococcus aureus = assay: Antimicrobial activity against Staphylococcus aureus assessed as inhibition at 20 ug/6 mm disk after 1 to 2 days by agar diffusion assay; assay type: functional; method in brief: as §1
[2] = Octanol-water partition coefficient, log P of the compound by HPLC analysis; assay type: physicochemical
Method in brief: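 Lipophilicity was measured by reversed-phase HPLC on a Nucleosil C18 column with isocratic water/methanol (3:1) at 0.5 ml/min and UV detection at 230 and 245 nm. Dead time was set with thiourea (t0 0.728 min). Retention factor was k = (tR − t0)/t0, and log P came from a calibration against at least six reference compounds.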

[3] = Lipophilicity, log K of the compound by HPLC analysis
Saccharomyces cerevisiae = assay: Antimicrobial activity against Saccharomyces cerevisiae assessed as inhibition at 20 ug/6 mm disk after 1 to 2 days by agar diffusion assay; assay type: functional; method in brief: as §1
Escherichia coli = assay: Antimicrobial activity against Escherichia coli tolC assessed as inhibition at 20 ug/6 mm disk after 1 to 2 days by agar diffusion assay; assay type: functional; method in brief: as §1
[4] = Cytotoxicity against human fibroblasts assessed as cell viability after 24 hrs incubation by MTT assay; assay type: cell-based; conditions: Fibroblast; method in brief: as §2
MCF7 = assay: Cytotoxicity against human MCF7 cells assessed as cell viability after 24 hrs incubation by MTT assay; assay type: functional, cell-based; conditions: MCF7, 24 h; method in brief: as §2
Aspergillus niger = assay: Antimicrobial activity against Aspergillus niger assessed as inhibition at 20 ug/6 mm disk after 1 to 2 days by agar diffusion assay; assay type: functional; method in brief: as §1
Micrococcus luteus = assay: Antimicrobial activity against Micrococcus luteus assessed as inhibition at 20 ug/6 mm disk after 1 to 2 days by agar diffusion assay; assay type: functional; method in brief: as §1
A-431 [5] = assay: Reduction in ROS in human A431 cells assessed as decrease in hydrogen peroxide level at 1 to 100 ng/ml after 1 hr by DCHFA assay; assay type: functional, cell-based
Method in brief: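 A-431 cells (10^5 per well) were treated with a range of compound concentrations for 1 h. They were then loaded with DCHFA probe for 30 min in the dark. Fluorescence (ex 485/em 528 nm) was read immediately and expressed as arbitrary units per 10^5 cells.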

A-431 [6] = assay: Reduction in ROS in human A431 cells assessed as decrease in hydrogen peroxide level at 0.1 to 10 ng/ml after 1 hr by DCHFA assay; assay type: functional, cell-based
Method in brief: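 A-431 cells were seeded at 10^5 per well and exposed to a range of compound concentrations for 1 h. They were then loaded with DCHFA probe for 30 min in the dark. Fluorescence was read immediately at ex/em 485/528 nm and expressed as arbitrary units per 10^5 cells.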

| Compound | Retention_time [min] | logP [2] | log K [3] | diameter of the inhibition zone (DIZ) (Klebsiella pneumoniae) [mm] | diameter of the inhibition zone (DIZ) (Pseudomonas aeruginosa) [mm] | IC50 (A-431 [1]) [µM] | diameter of the inhibition zone (DIZ) (Candida albicans) [mm] | diameter of the inhibition zone (DIZ) (Mycolicibacterium phlei) [mm] | diameter of the inhibition zone (DIZ) (Staphylococcus aureus) [mm] | diameter of the inhibition zone (DIZ) (Saccharomyces cerevisiae) [mm] | diameter of the inhibition zone (DIZ) (Escherichia coli) [mm] | IC50 [4] [µM] | IC50 (MCF7) [µM] | diameter of the inhibition zone (DIZ) (Aspergillus niger) [mm] | diameter of the inhibition zone (DIZ) (Micrococcus luteus) [mm] | Activity (A-431 [5]) | Activity (A-431 [6]) |
| --- | --- | --- | --- | --- | --- | --- | --- | --- | --- | --- | --- | --- | --- | --- | --- | --- | --- |
| COc1ccc(N(CC(=O)NCCC[Te]c2ccccc2)C(=O)/C=C/c2ccccc2)cc1 | 0.834 | 1.31 | -0.84 | 13 | 9 | 6 | 0 | 12 | 11 | 0 | 11 | 5 | 2 | 0 | 8 |  | Dose-dependent effect |
| O=C(COC(=O)C#Cc1ccccc1)NCCC[Te]c1ccccc1 | 0.794 | 0.9 | -1.04 | 0 | 0 | 7 | 0 | 15 | 0 | 0 | 0 | 7 | 1 | 0 | 9 |  | Dose-dependent effect |
| O=C(COC(=O)/C=C/c1ccccc1)NCCC[Te]c1ccccc1 | 1.356 | 3.01 | -0.06 | 0 | 0 | 6 | 0 | 0 | 0 | 0 | 0 | 11 | 1 | 0 | 7 |  | Dose-dependent effect |
| c1ccccc1 [BENZENE] |  |  | -0.53 |  |  |  |  |  |  |  |  |  |  |  |  |  |  |
| Cc1ccc(C(C)C)c(O)c1 [THYMOL] | 1.285 |  | -0.12 |  |  |  |  |  |  |  |  |  |  |  |  |  |  |
| NC(N)=S [THIOUREA] | 0.728 |  |  |  |  |  |  |  |  |  |  |  |  |  |  |  |  |
| Cc1ccccc1 [TOLUENE] | 1.508 |  |  |  |  |  |  |  |  |  |  |  |  |  |  |  |  |
| CC(=O)Nc1ccccc1 [ACETANILIDE] | 0.811 |  | -0.94 |  |  |  |  |  |  |  |  |  |  |  |  |  |  |
| c1ccc2ccccc2c1 | 1.894 |  | 0.2 |  |  |  |  |  |  |  |  |  |  |  |  |  |  |

The next lines start with results.

| Retention_time [min] | logP [2] | log K [3] | Compound | diameter of the inhibition zone (DIZ) (Klebsiella pneumoniae) [mm] | diameter of the inhibition zone (DIZ) (Pseudomonas aeruginosa) [mm] | IC50 (A-431 [1]) [µM] | diameter of the inhibition zone (DIZ) (Candida albicans) [mm] | diameter of the inhibition zone (DIZ) (Mycolicibacterium phlei) [mm] | diameter of the inhibition zone (DIZ) (Staphylococcus aureus) [mm] | diameter of the inhibition zone (DIZ) (Saccharomyces cerevisiae) [mm] | diameter of the inhibition zone (DIZ) (Escherichia coli) [mm] | IC50 [4] [µM] | IC50 (MCF7) [µM] | diameter of the inhibition zone (DIZ) (Aspergillus niger) [mm] | diameter of the inhibition zone (DIZ) (Micrococcus luteus) [mm] | Activity (A-431 [5]) | Activity (A-431 [6]) |
| --- | --- | --- | --- | --- | --- | --- | --- | --- | --- | --- | --- | --- | --- | --- | --- | --- | --- |
| 1.434 | 3.3 | -0.01 | COc1ccc(N(CC(=O)NCCC[Se]c2ccccc2)C(=O)CNC(=O)OC(C)(C)C)cc1 | 0 | 0 | ≥ 100 | 0 | 0 | 0 | 0 | 0 | ≥ 100 | ≥ 100 | 0 | 0 |  |  |
| 3.615 |  | 0.6 | c1ccc2c(c1)ccc1ccccc12 |  |  |  |  |  |  |  |  |  |  |  |  |  |  |
| 2.088 | 3.7 | 0.27 | COc1ccc(N(CC(=O)NCCC[Se]c2ccccc2)C(=O)/C=C/c2ccccc2)cc1 | 0 | 0 | ≥ 100 | 0 | 0 | 0 | 0 | 0 | ≥ 100 | ≥ 100 | 0 | 0 | inactive |  |
| 1.407 | 3.1 | -0.03 | COc1ccc(N(CC(=O)NCCCSc2ccccc2)C(=O)c2ccccc2)cc1 | 0 | 0 | ≥ 100 | 0 | 0 | 0 | 0 | 0 | ≥ 100 | ≥ 100 | 0 | 0 | inactive |  |
| 3.297 | 4.23 | 0.55 | COc1ccc(N(CC(=O)NCCC[Se]c2ccccc2)C(=O)CCSC2=C(C)C(=O)c3ccccc3C2=O)cc1 | 0 | 0 | 17 | 0 | 0 | 0 | 0 | 0 | 24 | 8 | 0 | 7 |  |  |
| 2.514 | 4 | 0.39 | COc1ccc(N(CC(=O)NCCCSc2ccccc2)C(=O)/C=C/c2ccccc2)cc1 | 0 | 0 | ≥ 100 | 0 | 15 | 0 | 0 | 0 | ≥ 100 | ≥ 100 | 0 | 0 |  |  |
| 2.94 | 4.2 | 0.48 | COc1ccc(N(CC(=O)NCCCSc2ccccc2)C(=O)CCSC2=C(C)C(=O)c3ccccc3C2=O)cc1 | 0 | 0 | 17 | 0 | 0 | 0 | 0 | 0 | 26 | 16 | 0 | 0 |  |  |
| 2.17 | 3.12 | 0.3 | COc1ccc(N(CC(=O)NCCCSc2ccccc2)C(=O)CNC(=O)OC(C)(C)C)cc1 | 0 | 0 | ≥ 100 | 0 | 0 | 0 | 0 | 0 | ≥ 100 | ≥ 100 | 0 | 0 |  |  |
| 1.134 | 2.6 | -0.25 | COc1ccc(N(CC(=O)NCCC[Se]c2ccccc2)C(=O)C#Cc2ccccc2)cc1 | 0 | 0 | ≥ 100 | 0 | 0 | 0 | 0 | 0 | ≥ 100 | ≥ 100 | 19 | 0 |  |  |
